# According to ChEMBL document CHEMBL1154778, “Synthesis and biological evaluation of C-5 methyl substituted 4-arylthio and 4-aryloxy-3-Iodopyridin-2(1H)-one type anti-HIV agents” (J Med Chem, 2009):
# System: Human immunodeficiency virus 1
# Test: Antiviral activity against HIV1 HXB2 harboring K103N mutant reverse transcriptase infected in human MT4 cells after 5 days by MTT assay
# Type: functional, organism-based
# Conditions: Human immunodeficiency virus 1, HXB2, MT4, 120 h
# Outline: (§1)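 Mutant viruses were made by recombining the mutant PR-RT sequence into a PR-RT-deleted HIV-1 HXB2 proviral clone. MT4 cells were grown in RPMI 1640 with 10% FCS and antibiotics. Virus at 200 CCID50/well and 30000 cells/well were incubated with varied compound concentrations for 5 days at 37 °C, 5% CO2. MTT viability gave IC50, the concentration giving 50% infection versus the drug-free control.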
row,Compound,IC50 [nM]
1,Cc1cc(C)cc(Oc2c(COCc3ccccc3)c(C)[nH]c(=O)c2I)c1,31.6
2,Cc1cc(C)cc(Sc2c(Cn3cnc(-c4ccccc4)n3)c(C)[nH]c(=O)c2I)c1,7.94
3,Cc1cc(C)cc(Oc2c(CN3CCSCC3)c(C)[nH]c(=O)c2I)c1,7.94
4,Cc1cc(C)cc(Sc2c(CN(C)Cc3ccco3)c(C)[nH]c(=O)c2I)c1,15.8
5,COCCSCc1c(C)[nH]c(=O)c(I)c1Oc1cc(C)cc(C)c1,1.58
6,CC(=O)c1c(C)cn(Cc2c(C)[nH]c(=O)c(I)c2Sc2cc(C)cc(C)c2)c1C,50.1
7,Cc1cc(C)cc(Sc2c(CSCc3ccco3)c(C)[nH]c(=O)c2I)c1,5.01
8,Cc1cc(C)cc(Sc2c(Cn3ncnc3C)c(C)[nH]c(=O)c2I)c1,15.8
9,Cc1cc(C)cc(Oc2c(CSCC(C)C)c(C)[nH]c(=O)c2I)c1,25.1
10,Cc1cc(C)cc(Sc2c(CN3CCOC(CCO)C3)c(C)[nH]c(=O)c2I)c1 (stereo not drawn),1.58
11,CCSCc1c(C)[nH]c(=O)c(I)c1Sc1cc(C)cc(C)c1,5.01

# System: Human immunodeficiency virus 1
# Test: Antiviral activity against HIV1 HXB2 harboring Y188L mutant reverse transcriptase infected in human MT4 cells after 5 days by MTT assay
# Type: functional, organism-based
# Conditions: Human immunodeficiency virus 1, HXB2, MT4, 120 h
# Outline: as §1
row,Compound,IC50 [nM]
1,Cc1cc(C)cc(Oc2c(COCc3ccccc3)c(C)[nH]c(=O)c2I)c1,125
2,Cc1cc(C)cc(Sc2c(Cn3cnc(-c4ccccc4)n3)c(C)[nH]c(=O)c2I)c1,39.8
3,Cc1cc(C)cc(Oc2c(CN3CCSCC3)c(C)[nH]c(=O)c2I)c1,125
4,Cc1cc(C)cc(Sc2c(CN(C)Cc3ccco3)c(C)[nH]c(=O)c2I)c1,794
5,COCCSCc1c(C)[nH]c(=O)c(I)c1Oc1cc(C)cc(C)c1,31.6
6,CC(=O)c1c(C)cn(Cc2c(C)[nH]c(=O)c(I)c2Sc2cc(C)cc(C)c2)c1C,199
7,Cc1cc(C)cc(Sc2c(CSCc3ccco3)c(C)[nH]c(=O)c2I)c1,1000
8,Cc1cc(C)cc(Sc2c(Cn3ncnc3C)c(C)[nH]c(=O)c2I)c1,316
9,Cc1cc(C)cc(Oc2c(CSCC(C)C)c(C)[nH]c(=O)c2I)c1,794
10,Cc1cc(C)cc(Sc2c(CN3CCOC(CCO)C3)c(C)[nH]c(=O)c2I)c1 (stereo not drawn),199
11,CCSCc1c(C)[nH]c(=O)c(I)c1Sc1cc(C)cc(C)c1,630

# System: Human immunodeficiency virus 1
# Test: Antiviral activity against HIV1 HXB2 harboring 227L and 106A mutant reverse transcriptase infected in human MT4 cells after 5 days by MTT assay
# Type: functional, organism-based
# Conditions: Human immunodeficiency virus 1, HXB2, MT4, 120 h
# Outline: as §1
row,Compound,IC50 [nM]
1,COCCSCc1c(C)[nH]c(=O)c(I)c1Oc1cc(C)cc(C)c1,199

# System: Human immunodeficiency virus 1
# Test: Antiviral activity against HIV1 HXB2 harboring Y181C mutant reverse transcriptase infected in human MT4 cells after 5 days by MTT assay
# Type: functional, organism-based
# Conditions: Human immunodeficiency virus 1, HXB2, MT4, 120 h
# Outline: as §1
row,Compound,IC50 [nM]
1,Cc1cc(C)cc(Oc2c(COCc3ccccc3)c(C)[nH]c(=O)c2I)c1,31.6
2,Cc1cc(C)cc(Sc2c(Cn3cnc(-c4ccccc4)n3)c(C)[nH]c(=O)c2I)c1,10
3,Cc1cc(C)cc(Oc2c(CN3CCSCC3)c(C)[nH]c(=O)c2I)c1,39.8
4,Cc1cc(C)cc(Sc2c(CN(C)Cc3ccco3)c(C)[nH]c(=O)c2I)c1,50.1
5,COCCSCc1c(C)[nH]c(=O)c(I)c1Oc1cc(C)cc(C)c1,7.94
6,CC(=O)c1c(C)cn(Cc2c(C)[nH]c(=O)c(I)c2Sc2cc(C)cc(C)c2)c1C,63
7,Cc1cc(C)cc(Sc2c(CSCc3ccco3)c(C)[nH]c(=O)c2I)c1,39.8
8,Cc1cc(C)cc(Sc2c(Cn3ncnc3C)c(C)[nH]c(=O)c2I)c1,31.6
9,Cc1cc(C)cc(Oc2c(CSCC(C)C)c(C)[nH]c(=O)c2I)c1,50.1
10,Cc1cc(C)cc(Sc2c(CN3CCOC(CCO)C3)c(C)[nH]c(=O)c2I)c1 (stereo not drawn),31.6
11,CCSCc1c(C)[nH]c(=O)c(I)c1Sc1cc(C)cc(C)c1,31.6

# System: Human immunodeficiency virus 1
# Test: Antiviral activity against HIV-1 LAI harboring wild type reverse transcriptase infected in human MT4 cells after 5 days by MTT assay
# Type: functional, organism-based
# Conditions: Human immunodeficiency virus 1, LAI, MT4, 120 h
# Outline: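 MT4 cells were kept in RPMI 1640 with 10% fetal calf serum and antibiotics at 37 °C, 5% CO2. A range of compound concentrations was incubated with HIV-1 LAI at 200 CCID50/well and 30000 MT4 cells/well for 5 days at 37 °C. Cell viability was read by MTT, and IC50 was the concentration giving 50% infection versus the drug-free control.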
row,Compound,IC50 [nM]
1,Cc1cc(C)cc(Oc2c(COCc3ccccc3)c(C)[nH]c(=O)c2I)c1,7.94
2,Cc1cc(C)cc(Sc2c(Cn3cnc(-c4ccccc4)n3)c(C)[nH]c(=O)c2I)c1,6.3
3,Cc1cc(C)cc(Oc2c(CN3CCSCC3)c(C)[nH]c(=O)c2I)c1,6.3
4,Cc1cc(C)cc(Sc2c(CN(C)Cc3ccco3)c(C)[nH]c(=O)c2I)c1,6.3
5,COCCSCc1c(C)[nH]c(=O)c(I)c1Oc1cc(C)cc(C)c1,1.99
6,CC(=O)c1c(C)cn(Cc2c(C)[nH]c(=O)c(I)c2Sc2cc(C)cc(C)c2)c1C,10
7,Cc1cc(C)cc(Sc2c(CSCc3ccco3)c(C)[nH]c(=O)c2I)c1,6.3
8,Cc1cc(C)cc(Sc2c(Cn3ncnc3C)c(C)[nH]c(=O)c2I)c1,1.99
9,Cc1cc(C)cc(Oc2c(CSCC(C)C)c(C)[nH]c(=O)c2I)c1,7.94
10,Cc1cc(C)cc(Sc2c(CN3CCOC(CCO)C3)c(C)[nH]c(=O)c2I)c1 (stereo not drawn),1.58
11,CCSCc1c(C)[nH]c(=O)c(I)c1Sc1cc(C)cc(C)c1,3.16

# System: not listed separately
# Test: Selectivity index, ratio of CC50 for human MT4 cells to IC50 for HIV-1 LAI harboring wild type reverse transcriptase infected in human MT4 cells
# Type: functional
# Conditions: not given
# Outline: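 Cytotoxicity was measured in mock-infected MT4 cultures (30000 cells/well) given the same compound concentration range, run in parallel with the infected cultures for 5 days at 37 °C, 5% CO2, with MTT viability. CC50 was the concentration reducing viability by 50% versus the drug-free control. SI was CC50 divided by IC50 against HIV-1 LAI.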
row,Compound,Ratio CC50/IC50
1,Cc1cc(C)cc(Oc2c(COCc3ccccc3)c(C)[nH]c(=O)c2I)c1,>12589
2,Cc1cc(C)cc(Sc2c(Cn3cnc(-c4ccccc4)n3)c(C)[nH]c(=O)c2I)c1,>15849
3,Cc1cc(C)cc(Oc2c(CN3CCSCC3)c(C)[nH]c(=O)c2I)c1,>15849
4,Cc1cc(C)cc(Sc2c(CN(C)Cc3ccco3)c(C)[nH]c(=O)c2I)c1,>15849
5,COCCSCc1c(C)[nH]c(=O)c(I)c1Oc1cc(C)cc(C)c1,>50119
6,CC(=O)c1c(C)cn(Cc2c(C)[nH]c(=O)c(I)c2Sc2cc(C)cc(C)c2)c1C,5012
7,Cc1cc(C)cc(Sc2c(CSCc3ccco3)c(C)[nH]c(=O)c2I)c1,>12589
8,Cc1cc(C)cc(Sc2c(Cn3ncnc3C)c(C)[nH]c(=O)c2I)c1,>12589
9,Cc1cc(C)cc(Oc2c(CSCC(C)C)c(C)[nH]c(=O)c2I)c1,>12589
10,Cc1cc(C)cc(Sc2c(CN3CCOC(CCO)C3)c(C)[nH]c(=O)c2I)c1 (stereo not drawn),31623
11,CCSCc1c(C)[nH]c(=O)c(I)c1Sc1cc(C)cc(C)c1,>15849

# System: Human immunodeficiency virus 1
# Test: Antiviral activity against HIV1 HXB2 harboring 227C mutant reverse transcriptase infected in human MT4 cells after 5 days by MTT assay
# Type: functional, organism-based
# Conditions: Human immunodeficiency virus 1, HXB2, MT4, 120 h
# Outline: as §1
row,Compound,IC50 [nM]
1,COCCSCc1c(C)[nH]c(=O)c(I)c1Oc1cc(C)cc(C)c1,199

# System: Human immunodeficiency virus 1
# Test: Antiviral activity against HIV1 HXB2 harboring 100I mutant reverse transcriptase infected in human MT4 cells after 5 days by MTT assay
# Type: functional, organism-based
# Conditions: Human immunodeficiency virus 1, HXB2, MT4, 120 h
# Outline: as §1
row,Compound,IC50 [nM]
1,COCCSCc1c(C)[nH]c(=O)c(I)c1Oc1cc(C)cc(C)c1,10
